# According to ChEMBL document CHEMBL1121938, “Hypocholesterolemic and antiaggregatory properties of 2-hydroxytetronic acid redox analogues an their relationship to clofibric acid” (1982):
# Legend:
# [1] = test system: Rattus norvegicus; experiment: Effect of compound was measured on serum alpha-lipoprotein in male Dawley rats at the dose of 0.4 mmol/kg (day+7).; assay type: functional, organism-based
# Summary of the method: (§1)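 Male Sprague-Dawley rats (180-210 g) fed a high-cholesterol diet for 1 week before and throughout dosing. Groups of n = 6 were dosed orally twice daily for 14 days in 0.25% methylcellulose, with vehicle controls. Rats were fasted 16-18 h before orbital bleeds on days -1, +4, +7 and +10, and by aortic exsanguination on day +14. Serum α-lipoprotein cholesterol was measured by polyanionic precipitation, in mg/dL ± SD.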
# [2] = test system: Rattus norvegicus; experiment: Effect of compound was measured on serum total triglycerides in male Dawley rats at the dose of 0.4 mmol/kg (day+10).; assay type: functional, organism-based
# Summary of the method: (§2)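 Serum triglycerides were measured with an enzymatic triglyceride reagent on a bichromatic analyzer. Rats were male Sprague-Dawley (180-210 g) fed a high-cholesterol diet, n = 6 per group, dosed orally twice daily for 14 days in 0.25% methylcellulose or vehicle. They were fasted 16-18 h before blood collection on days -1, +4, +7, +10 (orbital plexus, light ether) and +14 (aorta). Analysis was repeated-measures ANOVA with Duncan's test.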
# [3] = test system: Rattus norvegicus; experiment: Effect of compound was measured on serum total cholesterol in male Dawley rats at the dose of 0.4 mmol/kg (day-1).; assay type: functional, organism-based
# Summary of the method: (§3)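 Serum total cholesterol was measured enzymatically on a bichromatic analyzer. Serum was separated after clotting on ice (2000g, 10 min), held at 4 °C and assayed within 48 h. Rats were male Sprague-Dawley on a high-cholesterol diet, n = 6, dosed orally twice daily for 14 days in 0.25% methylcellulose (1.0 mL/100 g). They were fasted 16-18 h before each bleed. Results are in mg/dL ± SD.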
# [4] = test system: Rattus norvegicus; experiment: Effect of compound on liver CH levels in male Dawley rats at the dose of 0.4 mmol/kg; assay type: functional; set-up: unit: g/100 g wet liver
# Summary of the method: (§4)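 Male Sprague-Dawley rats (180-210 g) were kept on a high-cholesterol diet for 1 week before and throughout treatment. Groups of n = 6 received drug in 0.25% methylcellulose orally twice daily for 14 days, or vehicle. After a 16-18 h fast, livers were excised at day +14 and homogenized in 0.1 M Tris-HCl pH 7.2 with 1.15% KCl. Lipids were extracted from 25% w/v homogenate and reported as g/100 g wet liver ± SD; groups compared by ANOVA and Duncan's test.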
# [5] = Effect of compound was measured on serum heparin-MnCl2 precipated ipoprotein Dawley rats at 0.4 mmol/kg dose(day+7).; assay type: functional
# Summary of the method: (§5)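 Cholesterol-fed male Sprague-Dawley rats, n = 6 per group, given compound or 0.25% methylcellulose orally twice daily for 14 days, and fasted 16-18 h before each bleed (days -1, +4, +7, +10, +14). Heparin-MnCl2 precipitable lipoprotein cholesterol was taken as serum total cholesterol minus α-lipoprotein cholesterol. It is reported as a ratio to α-LP cholesterol ± SD. Analysis was ANOVA with repeated measures and Duncan's test.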
# [6] = test system: Rattus norvegicus; experiment: Effect of compound was measured on serum total triglycerides in male Dawley rats at the dose of 0.4 mmol/kg (day+14).; assay type: functional, organism-based; summary of the method: as §2
# [7] = test system: Rattus norvegicus; experiment: Effect of compound was measured on serum total cholesterol in male Dawley rats at the dose of 0.4 mmol/kg (day+10).; assay type: functional, organism-based; summary of the method: as §3
# [8] = Effect of compound was measured on serum heparin-MnCl2 precipated ipoprotein Dawley rats at 0.4 mmol/kg dose(day+4).; assay type: functional; summary of the method: as §5
# [9] = test system: Rattus norvegicus; experiment: Effect of compound was measured on serum total triglycerides in male Dawley rats at the dose of 0.4 mmol/kg (day-1).; assay type: functional, organism-based; summary of the method: as §2
# [10] = Effect of compound was measured on serum heparin-MnCl2 precipated ipoprotein Dawley rats at 0.4 mmol/kg dose(day+14).; assay type: functional; summary of the method: as §5
# [11] = test system: Rattus norvegicus; experiment: Effect of compound on liver TG levels in male Dawley rats at the dose of 0.4 mmol/kg; assay type: functional; set-up: unit: g/100 g wet liver; summary of the method: as §4
# [12] = test system: Rattus norvegicus; experiment: Effect of compound was measured on serum total triglycerides in male Dawley rats at the dose of 0.4 mmol/kg (day+4).; assay type: functional, organism-based; summary of the method: as §2
# [13] = test system: Rattus norvegicus; experiment: Effect of compound was measured on serum alpha-lipoprotein in male Dawley rats at the dose of 0.4 mmol/kg (day14).; assay type: functional, organism-based; summary of the method: as §1
# [14] = test system: Rattus norvegicus; experiment: Effect of compound was measured on serum alpha-lipoprotein in male Dawley rats at the dose of 0.4 mmol/kg (day+4).; assay type: functional, organism-based; summary of the method: as §1
# [15] = test system: Rattus norvegicus; experiment: Effect of compound was measured on serum alpha-lipoprotein in male Dawley rats at the dose of 0.4 mmol/kg (day+10).; assay type: functional, organism-based; summary of the method: as §1
# [16] = test system: Rattus norvegicus; experiment: Effect of compound was measured on serum total triglycerides in male Dawley rats at the dose of 0.4 mmol/kg (day+7).; assay type: functional, organism-based; summary of the method: as §2
# [17] = test system: Rattus norvegicus; experiment: Effect of compound was measured on serum total cholesterol in male Dawley rats at the dose of 0.4 mmol/kg (day+4).; assay type: functional, organism-based; summary of the method: as §3
# [18] = Effect of compound was measured on serum heparin-MnCl2 precipated ipoprotein Dawley rats at 0.4 mmol/kg dose(day-1).; assay type: functional; summary of the method: as §5
# [19] = Effect of compound was measured on serum heparin-MnCl2 precipated ipoprotein Dawley rats at 0.4 mmol/kg dose(day+10).; assay type: functional; summary of the method: as §5
# [20] = Effect of compound on liver to body weight ratio in male Dawley rats at the dose of 0.4 mmol/kg; assay type: functional
# Summary of the method: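 Male Sprague-Dawley rats (180-210 g) were kept on a cholesterol-rich diet and dosed orally twice daily for 14 days in 0.25% methylcellulose; vehicle controls received the same; n = 6 per group. After a 16-18 h fast, rats were exsanguinated at day +14. Livers were removed, rinsed in ice-cold buffer, blotted and weighed, and related to body weight. Data were analysed by repeated-measures ANOVA with Duncan's multiple range test.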
# [21] = test system: Rattus norvegicus; experiment: Effect of compound was measured on serum total cholesterol in male Dawley rats at the dose of 0.4 mmol/kg (day+7).; assay type: functional, organism-based; summary of the method: as §3
# [22] = test system: Rattus norvegicus; experiment: Effect of compound was measured on serum total cholesterol in male Dawley rats at the dose of 0.4 mmol/kg (day+14).; assay type: functional, organism-based; summary of the method: as §3
# [23] = test system: Rattus norvegicus; experiment: Effect of compound was measured on serum alpha-lipoprotein in male Dawley rats at the dose of 0.4 mmol/kg (day-1).; assay type: functional, organism-based; summary of the method: as §1
smiles,measurement,setting,value
NC1=C(O)C(=O)C(c2ccc(Cl)cc2)O1 (stereo not drawn),alpha-lipoprotein cholesterol,[1],43 mg/dL
same,Serum total triglycerides,[2],158 mg/dL
same,serum total cholesterol,[3],193 mg/dL
same,Liver CH levels,[4],4.03
same,Ratio,[5],5.59
same,Serum total triglycerides,[6],119 mg/dL
same,serum total cholesterol,[7],344 mg/dL
same,Ratio,[8],3.43
same,Serum total triglycerides,[9],179 mg/dL
same,Ratio,[10],6.31
same,Liver TG,[11],2.8
same,Serum total triglycerides,[12],147 mg/dL
same,alpha-lipoprotein cholesterol,[13],38.8 mg/dL
same,alpha-lipoprotein cholesterol,[14],33.2 mg/dL
same,alpha-lipoprotein cholesterol,[15],43.7 mg/dL
same,Serum total triglycerides,[16],128 mg/dL
same,serum total cholesterol,[17],138 mg/dL
same,Ratio,[18],3.65
same,Ratio,[19],7.13
same,Ratio,[20],4.1
same,serum total cholesterol,[21],252 mg/dL
same,serum total cholesterol,[22],278 mg/dL
same,alpha-lipoprotein cholesterol,[23],43.8 mg/dL
